Test results published in ChEMBL document CHEMBL3392973, “Insulin-mimetic selaginellins from Selaginella tamariscina with protein tyrosine phosphatase 1B (PTP1B) inhibitory activity” (J Nat Prod, 2015).
Several values for one entry are separate records, joined by “and”; a condition that tells them apart may be missing. Identical values can stand only once. Activity calls are given as the source filed them. The rule behind the calls is not given here.

How the values were obtained:
[1] = biological target: T1, Tyrosine-protein phosphatase non-receptor type 1 (Homo sapiens, UniProt P18031); test: Noncompetitive inhibition of human recombinant PTP1B using p-nitrophenylphosphate as substrate by Lineweaver-Burk plot analysis
T1 sequence (P18031 whole entry): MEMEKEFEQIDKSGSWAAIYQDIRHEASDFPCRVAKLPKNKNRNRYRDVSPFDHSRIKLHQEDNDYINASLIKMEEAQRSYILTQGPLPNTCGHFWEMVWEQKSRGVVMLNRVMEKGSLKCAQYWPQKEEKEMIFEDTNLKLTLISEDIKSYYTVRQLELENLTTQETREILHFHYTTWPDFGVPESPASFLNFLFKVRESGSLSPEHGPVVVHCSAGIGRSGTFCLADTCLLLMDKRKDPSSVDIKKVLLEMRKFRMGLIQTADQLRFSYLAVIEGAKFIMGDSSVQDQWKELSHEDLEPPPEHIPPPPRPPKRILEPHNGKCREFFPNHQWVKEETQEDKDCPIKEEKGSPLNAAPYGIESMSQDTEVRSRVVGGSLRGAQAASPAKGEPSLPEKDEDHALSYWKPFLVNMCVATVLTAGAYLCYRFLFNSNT

[2] = biological target: T1, Tyrosine-protein phosphatase non-receptor type 1; test: Inhibition of human recombinant PTP1B using p-nitrophenylphosphate as substrate
Outline: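 Human recombinant PTP1B in 50 mM citrate pH 6.0, 0.1 M NaCl, 1 mM EDTA, 1 mM DTT, ± sample, preincubated 10 min at 37 °C. Substrate 2 mM p-NPP, then 20 min at 20 °C, stopped with NaOH, A405. Blank without enzyme corrects for non-enzymatic hydrolysis. IC50 by regression, mean ± SD of three replicates.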

[3] = Cytotoxicity against mouse NIH/3T3 cells at 50 uM after 48 hrs by MTT assay; settings: nih3t3, 48 h
3T3-L1 (Mus musculus) = test: Induction of 2-NBDG uptake in mouse 3T3-L1 adipocyte cells at 5 uM after 24 hrs measured after 30 mins of 2-NBDG by fluorescence assay
[4] = biological target: T1, Tyrosine-protein phosphatase non-receptor type 1; test: Mixed-competitive inhibition of human recombinant PTP1B using p-nitrophenylphosphate as substrate by Lineweaver-Burk plot analysis
[5] = biological target: T1, Tyrosine-protein phosphatase non-receptor type 1; test: Uncompetitive inhibition of human recombinant PTP1B using p-nitrophenylphosphate as substrate by Lineweaver-Burk plot analysis

Compound	Ki [1]	IC50 [2]	Ki [4]	Ki [5]	Activity [3]	Activity (3T3-L1 (Mus musculus))
OCc1ccc(-c2ccc(O)cc2O)c(C(O)(c2ccc(O)cc2)c2ccc(O)cc2)c1C#Cc1ccc(O)cc1	10.3 µM	21.6 µM	–	–	Non-toxic	Active
O=C1C=CC(=C(c2ccc(O)cc2)c2c(-c3ccc(O)cc3)ccc(CO)c2C#Cc2ccc(O)cc2)C=C1	–	4.6 µM and 15.9 µM	3 µM and 13.9 µM	–	Non-toxic	Active
COCc1ccc(-c2ccc(O)cc2O)c(C(O)(c2ccc(O)cc2)c2ccc(O)cc2)c1C#Cc1ccc(O)cc1	–	19.4 µM	–	15.1 µM	Non-toxic	Active

Continued by falling IC50 [2], values first:

Ki [1]	IC50 [2]	Ki [4]	Ki [5]	Compound	Activity [3]	Activity (3T3-L1 (Mus musculus))
–	11.5 µM	8.9 µM	–	COc1ccc(C(=C2C=CC(=O)C=C2)c2c(-c3ccc(O)cc3)ccc(CO)c2C#Cc2ccc(O)cc2)cc1	–	Active
–	0.7 µM	–	–	O=C(O)c1nnc(-c2ccc(-c3ccccc3)cc2)o1	–	–
